Results gathered from unrelated publications.
Compare with care: the assays were run in different laboratories.
Method: competition with immobilised ligand
RPS6KA6 C-terminal kinase domain: Ribosomal protein S6 kinase alpha-6, C-terminal kinase domain (RPS6KA6, Homo sapiens, UniProt Q9UK32)
RPS6KA6 N-terminal kinase domain: Ribosomal protein S6 kinase alpha-6, N-terminal kinase domain (RPS6KA6, Homo sapiens, UniProt Q9UK32)

SMILES	target	read-out	concentration	remaining binding [%]
COc1cc(C(=O)N2CCC(N3CCN(C)CC3)CC2)ccc1Nc1ncc2c(n1)N(C)c1ccccc1C(=O)N2C	RPS6KA6 C-terminal kinase domain	binding	10 µM	2.2
CCCCN(CCCC)C(=O)CN1C[C@@H](c2cc(OC)c3c(c2)OCO3)[C@H](C(=O)O)[C@H]1CC(C)(C)CCC	RPS6KA6 N-terminal kinase domain	cell-free assay	1 µM	96.6
F[C@@H]1CCN(c2nccc(-c3cnn4ncccc34)n2)C1	RPS6KA6 C-terminal kinase domain	binding	1 µM	92
O=C(NCCCN1CCOCC1)c1ccc(Nc2ncc(Cl)c(-c3ccc(Cl)s3)n2)cc1	RPS6KA6 N-terminal kinase domain	binding	1 µM	72
Nc1ncc2c(n1)-c1c([nH]c3ccc(C#CC4CC4)cc13)CCCC2	RPS6KA6 C-terminal kinase domain	binding	1 µM	91
COc1ccc2c(c1)O[C@@H](c1ccc(OC)c(OC)c1)C[C@H]2NC(=O)C1(c2ccc3c(c2)OC(F)(F)O3)CC1	RPS6KA6 N-terminal kinase domain	cell-free assay	1 µM	84
CN(C)c1nccc(-c2cnc3ncccn23)n1	RPS6KA6 N-terminal kinase domain	binding	1 µM	69
Cc1cnc(Nc2ccc(C(=O)N3CCC(N4CCCC4)CC3)cc2)nc1-c1cc2ccccc2s1	RPS6KA6 N-terminal kinase domain	binding	1 µM	30
COc1ncc2cc3ccccc3nc2c1C#N	RPS6KA6 N-terminal kinase domain	cell-free assay	5 µM	100
CCN1CCN(Cc2ccc(C(=O)Nc3ccc(C)c(Oc4ccc5c(c4)CC(=O)N5)c3)cc2C(F)(F)F)CC1	RPS6KA6 N-terminal kinase domain	binding	1 µM	100
O=C(NCC1CCOCC1)c1n[nH]cc1NC(=O)c1c(F)cccc1F	RPS6KA6 N-terminal kinase domain	binding	1 µM	41
COc1cnc(Nc2cccc(S(N)(=O)=O)c2)nc1N1CCN(c2ccccc2)CC1	RPS6KA6 C-terminal kinase domain	binding	1 µM	69
COc1cc(-c2cn(C3CCc4ccccc4N(CC(F)(F)F)C3=O)nn2)ccc1-n1ccc(C)n1 (stereo not drawn)	RPS6KA6 N-terminal kinase domain	cell-free assay	1 µM	81
CC1CCCN1c1nccc(-c2cnn3ncccc23)n1 (stereo not drawn)	RPS6KA6 C-terminal kinase domain	binding	1 µM	100
Cc1cc(-n2nc(Cc3cc(F)cc(C(F)(F)F)c3)nc2C)ccc1C(N)=O	RPS6KA6 N-terminal kinase domain	cell-free assay	1 µM	89
O=C(c1ccc(Nc2nccc(-c3cc4ccccc4s3)n2)cc1)N1CCC(N2CCCC2)CC1	RPS6KA6 N-terminal kinase domain	binding	1 µM	98
NS(=O)(=O)c1cc(NC(=O)C2(c3ccccc3Cl)CC2)ccc1Oc1cccc(Cl)c1	RPS6KA6 C-terminal kinase domain	cell-free assay	1 µM	96

SMILES	target	read-out	concentration	remaining binding [%]
CN(c1nccc(-c2cnn3ncccc23)n1)C1CC1	RPS6KA6 C-terminal kinase domain	binding	1 µM	100
FC(F)(F)Oc1cccc(-c2cnc3ccc(-c4ccncc4)nn23)c1	RPS6KA6 N-terminal kinase domain	binding	5 µM	64
CN(C)C(=O)Cn1cc(-c2nc(C3(c4ccc(-c5cnc(N)nc5)cc4)CC3)no2)cn1	RPS6KA6 N-terminal kinase domain	cell-free assay	1 µM	83
O=C(c1ccc(Nc2ncc(Cl)c(-c3ccc(Cl)s3)n2)cc1)N1CCC(N2CCCC2)CC1	RPS6KA6 C-terminal kinase domain	binding	1 µM	83
Cc1cnn2ncc(-c3ccnc(N(C)C)n3)c2c1	RPS6KA6 C-terminal kinase domain	binding	1 µM	100
CNC(=O)[C@@H]1CC[C@@H](n2c(-c3ccc4cnccc4c3)nc3ccc(C(=O)NCc4cccc(C(N)=O)c4)cc32)C1	RPS6KA6 N-terminal kinase domain	binding	1 µM	100
Cc1c(C(=O)O)cc(-c2ccc(C3CCNCC3)cc2)c2ccc(-c3ccc(C(F)(F)F)cc3)cc12	RPS6KA6 C-terminal kinase domain	binding	1 µM	100
c1cncc(-c2cccc(Nc3nccc(NC4CCCCC4)n3)c2)c1	RPS6KA6 C-terminal kinase domain	binding	10 µM	87
COc1ccnn2ncc(-c3ccnc(N(C)C)n3)c12	RPS6KA6 C-terminal kinase domain	binding	1 µM	100
Cn1nc(C(F)(F)F)cc1-c1cnc(N2CCc3cc(S(=O)(=O)Nc4c(F)cc(Cl)cc4F)cc(N4CCCC4=O)c32)nc1	RPS6KA6 N-terminal kinase domain	cell-free assay	1 µM	85
O=C(c1ccc(Nc2ncc(Cl)c(-c3cc4ccccc4s3)n2)cc1)N1CCC(N2CCCC2)CC1	RPS6KA6 C-terminal kinase domain	binding	1 µM	89
N[C@H]1CCN(c2nccc(-c3cnn4ncccc34)n2)C1	RPS6KA6 C-terminal kinase domain	binding	1 µM	86
COc1cnc(Nc2cccc(S(N)(=O)=O)c2)nc1N1CCN(c2ccccc2)C(=O)C1	RPS6KA6 N-terminal kinase domain	binding	1 µM	79
CN(C)c1nccc(-c2cnn3ncccc23)n1	RPS6KA6 N-terminal kinase domain	binding	1 µM	92
O=C(NCCCN1CCOCC1)c1ccc(Nc2nccc(-c3cc4ccccc4s3)n2)cc1	RPS6KA6 C-terminal kinase domain	binding	1 µM	35
O=C(Nc1c[nH]nc1C(=O)NC1CCNCC1)c1cc(F)cc(F)c1	RPS6KA6 C-terminal kinase domain	binding	1 µM	100
